Data set [1] has as its target Xaa-Pro dipeptidase (Alteromonas sp.) (UniProt Q44238). Nature of the data set: Ratio of kinetic constant Kcat to Km from initial velocity assay against OPAA from Alteromonas sp. JD6.5. A digest of the protocol:
(§1)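 Recombinant OPAA expressed in E. coli XL1 (plasmid pTCJS4), then ammonium sulfate and Q-Sepharose purification. Continuous plate assay at 25 °C with 1 μg enzyme in 50 mM bis-Tris propane pH 8.5, 100 mM NaCl, 0.1 mM MnCl2. Phenyl-containing and diisopropyl substrates had 5% methanol, diphenyl substrate 20%. p-Nitrophenol release was read at 400 nm (ε 17,000 M⁻¹ cm⁻¹). Rates were fitted to v = kcat·E·A/(Km + A).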

Data set [2] shares this target. Nature of the data set: Kinetic constant Kcat from initial velocity assay against Organophosphorus acid anhydrolase from Alteromonas sp. JD6.5. The method in brief: as §1
The target is the same in data set [3]. Nature of the data set: Ratio of kinetic constant K1 to K2 from progress curves against OPAA from Alteromonas sp. JD6.5. The method in brief: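 Time-course assays at 25 °C in a cuvette spectrophotometer, started by adding enzyme to 3.0 mL of 50 mM bis-Tris propane pH 8.5, 100 mM NaCl, 0.1 mM MnCl2, without methanol. Complete hydrolysis was followed at 400 nm. Traces were fitted to single or double exponential equations to give rate constants for the two enantiomers, and their ratio was taken.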

Data set [4] shares this target. Description: Ratio of kinetic constant Kcat to Km Sp and Kcat to Km Rp from initial velocity assay against OPAA from Alteromonas sp. JD6.5. A digest of the protocol:
as §1

The target is the same in data set [5]. Nature of the data set: Ratio of kinetic constant Kcat to Km by linear fit to data against OPAA from Alteromonas sp. JD6.5. The method in brief: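 kcat/Km was taken from a linear fit to initial-rate data. Continuous 400 nm p-nitrophenol assay at 25 °C with 1 μg recombinant OPAA (E. coli XL1/pTCJS4). Buffer was 50 mM bis-Tris propane pH 8.5, 100 mM NaCl, 0.1 mM MnCl2, plus 5–20% methanol depending on substrate.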

Data set [6] shares this target. Description: Kinetic constant Kcat from initial velocity assay (at 7.6 mM substrate) against Organophosphorus acid anhydrolase from Alteromonas sp. JD6.5. A digest of the protocol: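 Initial-rate assay at a single substrate concentration of 7.6 mM. Used 1 μg purified recombinant OPAA (E. coli XL1/pTCJS4) at 25 °C in 50 mM bis-Tris propane pH 8.5, 100 mM NaCl, 0.1 mM MnCl2, with methanol cosolvent as needed. Hydrolysis was followed at 400 nm as p-nitrophenol (ε 17,000 M⁻¹ cm⁻¹).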

Data set [7] deals with CCOP(=O)(OCC)Oc1ccc([N+](=O)[O-])cc1. Description: (§2) Kinetic constant Km from initial velocity assay against Organophosphorus acid anhydrolase from Alteromonas sp. JD6.5. The method in brief: as §1
Data set [8] relates to CCO[P@](=O)(Oc1ccccc1)Oc1ccc([N+](=O)[O-])cc1. Described as §2. The method in brief:
as §1

Data set [9] concerns CO[P@](=O)(Oc1ccccc1)Oc1ccc([N+](=O)[O-])cc1. Described as §2. The method in brief: as §1
In data set [10] the test system is CCO[P@@](=O)(Oc1ccccc1)Oc1ccc([N+](=O)[O-])cc1. Described as §2. A digest of the protocol:
as §1

The subject of data set [11] is CO[P@@](=O)(Oc1ccccc1)Oc1ccc([N+](=O)[O-])cc1. Described as §2. The method in brief: as §1
For data set [12], the system named is CCO[P@@](=O)(OC)Oc1ccc([N+](=O)[O-])cc1. Described as §2. The method in brief:
as §1

The test system of data set [13] is CO[P@@](=O)(Oc1ccc([N+](=O)[O-])cc1)OC(C)C. The data set is described as §2. The method in brief:
as §1

Data set [14] deals with O=[N+]([O-])c1ccc(OP(=O)(Oc2ccccc2)Oc2ccccc2)cc1. The description is as §2. The method in brief: as §1
In data set [15] the test system is CC(C)O[P@](=O)(Oc1ccccc1)Oc1ccc([N+](=O)[O-])cc1. The description is as §2. The method in brief:
as §1

Data set [16] deals with CC(C)O[P@@](=O)(Oc1ccccc1)Oc1ccc([N+](=O)[O-])cc1. The data set is described as §2. The method in brief:
as §1

Data set [17] has as its system CO[P@](=O)(Oc1ccc([N+](=O)[O-])cc1)OC(C)C. The data set is described as §2. A digest of the protocol:
as §1

In data set [18] the test system is CCO[P@](=O)(OC)Oc1ccc([N+](=O)[O-])cc1. Described as §2. The method in brief: as §1
Data set [19] concerns COP(=O)(OC)Oc1ccc([N+](=O)[O-])cc1. Described as §2. The method in brief:
as §1

Sequence of Xaa-Pro dipeptidase (Alteromonas sp.) (UniProt Q44238) (Q44238 whole entry, looked up): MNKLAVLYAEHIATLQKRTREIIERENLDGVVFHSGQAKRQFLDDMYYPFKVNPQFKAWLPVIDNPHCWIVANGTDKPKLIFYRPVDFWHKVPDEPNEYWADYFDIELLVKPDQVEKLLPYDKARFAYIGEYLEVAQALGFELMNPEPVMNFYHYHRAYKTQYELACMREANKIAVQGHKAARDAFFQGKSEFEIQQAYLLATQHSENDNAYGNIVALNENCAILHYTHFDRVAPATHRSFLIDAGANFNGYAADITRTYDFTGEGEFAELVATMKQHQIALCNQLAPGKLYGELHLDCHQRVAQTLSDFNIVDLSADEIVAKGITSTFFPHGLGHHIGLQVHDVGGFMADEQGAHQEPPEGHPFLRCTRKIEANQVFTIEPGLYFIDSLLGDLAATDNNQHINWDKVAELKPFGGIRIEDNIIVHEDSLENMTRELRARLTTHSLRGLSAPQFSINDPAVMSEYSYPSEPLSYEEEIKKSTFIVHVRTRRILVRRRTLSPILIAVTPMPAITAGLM

With `CC(C)O[P@@](=O)(Oc1ccccc1)Oc1ccc([N+](=O)[O-])cc1`, the k cat/Km in data set [1] is 150 M⁻¹ s⁻¹. In [2], the k cat turned out to be 0.2 s⁻¹.
In the case of `CO[P@](=O)(Oc1ccc([N+](=O)[O-])cc1)OC(C)C`, in data set [1], the k cat/Km came out at 4510 M⁻¹ s⁻¹. The molecule also registered a k cat in data set [2] of 54 s⁻¹.
On to `CCO[P@](=O)(Oc1ccccc1)Oc1ccc([N+](=O)[O-])cc1`, for which, in data set [1], the k cat/Km was 300 M⁻¹ s⁻¹. For the same molecule, the results for the Ratio in data set [3] and in data set [4] were 2.8 and below 3, respectively. For the same molecule, the k cat in data set [2] is 0.2 s⁻¹.
On the same counts, the results for `CO[P@@](=O)(Oc1ccc([N+](=O)[O-])cc1)OC(C)C` are 190 M⁻¹ s⁻¹, 100, 23 and 3.6 s⁻¹.
Consider `CO[P@@](=O)(Oc1ccccc1)Oc1ccc([N+](=O)[O-])cc1`, for which the k cat/Km in [1] came out at 9990 M⁻¹ s⁻¹. Besides, the k cat in [2] is 40 s⁻¹.
On the same counts, the results for `COP(=O)(OC)Oc1ccc([N+](=O)[O-])cc1` are 140 M⁻¹ s⁻¹ and 1.4 s⁻¹.
As to `CO[P@](=O)(Oc1ccccc1)Oc1ccc([N+](=O)[O-])cc1`, the k cat/Km in [1] stood at 2340 M⁻¹ s⁻¹. The Ratio in data set [3] turned out to be 14.5; in data set [4] it was 4. Further, the k cat in [2] came out at 1.8 s⁻¹.
On the same counts, the results for `CCO[P@@](=O)(OC)Oc1ccc([N+](=O)[O-])cc1` are 90 M⁻¹ s⁻¹, 112, 36 and 0.8 s⁻¹.
As to `CCOP(=O)(OCC)Oc1ccc([N+](=O)[O-])cc1`, the k cat/Km in data set [5] is 280 M⁻¹ s⁻¹. Also, the k cat in data set [6] was 1.8 s⁻¹.
“Xaa-Pro dipeptidase (Alteromonas sp.) (from UniProt Q44238)”: the Km – broadly, the concentration of substrate that gives half-maximal velocity – is above 7.6 mM in [7]; 0.6 mM in [8]; 0.8 mM in data set [9]; 2 mM in data set [10]; 4 mM in data set [11]; 8.3 mM in [12]. Further, the Km in [13] is 19 mM; in [14], 0.2 mM; in data set [15], 0.3 mM; in [16], 1.3 mM; in data set [17], 12 mM; in [18] it was 14 mM. Also, in data set [19], the Km was 9.5 mM.
Regarding `CCO[P@](=O)(OC)Oc1ccc([N+](=O)[O-])cc1`, the k cat/Km in data set [1] stood at 3250 M⁻¹ s⁻¹. For the same molecule, the k cat in [2] was found to be 47 s⁻¹.
In the case of `O=[N+]([O-])c1ccc(OP(=O)(Oc2ccccc2)Oc2ccccc2)cc1`, in data set [1], the k cat/Km came out at 530 M⁻¹ s⁻¹. The molecule further had a k cat in data set [2] of 0.1 s⁻¹.
On the same counts, the results for `CCO[P@@](=O)(Oc1ccccc1)Oc1ccc([N+](=O)[O-])cc1` are 360 M⁻¹ s⁻¹ and 0.7 s⁻¹.
Turning to `CC(C)O[P@](=O)(Oc1ccccc1)Oc1ccc([N+](=O)[O-])cc1`, in [1], the k cat/Km is 240 M⁻¹ s⁻¹. Further, the figures for the Ratio in data set [3] and in data set [4] were 3.5 and below 3, respectively. In data set [2], this molecule yielded a k cat of 0.1 s⁻¹.
